Experiment: Inhibition of CK2 in rat liver
Outline: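 Native CK2 purified from rat liver. Started with kinase, stopped at 10 min with orthophosphoric acid. Read by phosphocellulose filter binding and counting. Three independent experiments, values averaged.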

With `O=C(O)/C=C/c1cc(Br)c(Br)c(Br)c1Br` as the compound, how does the IC50 read?
Its IC50 is 0.11 µM.

Which IC50 does the source give for `O=c1c2c(O)cccc2oc2c([N+](=O)[O-])ccc(O)c12` here?
The IC50 was 0.4 µM.

Which IC50 does the source give for `Cc1cc(=O)oc2c(C)c(O)c([N+](=O)[O-])cc12` here?
The IC50 was 30 µM.

With `Cc1c(Br)c(=O)oc2c(O)c(O)ccc12` as the compound, how does the IC50 read?
Its IC50 is 10.5 µM.

Which IC50 does the source give for `Cc1cc(=O)oc2c(C=O)c(O)ccc12` here?
The IC50 was > 40 µM.

For `Cc1cc(=O)oc2cc3c([N+](=O)[O-])c(O)ccc3cc12`, which IC50 is on record?
The IC50 was 0.3 µM.

For `Cc1c(Br)c(=O)oc2c(C=O)c(O)ccc12`, which IC50 is on record?
The IC50 was 3.3 µM.

With `Cc1c(Br)c(=O)oc2c(Br)c(O)ccc12` as the compound, how does the IC50 read?
The IC50 was 0.1 µM.

And the Ki?
The Ki was 0.06 µM.

Which IC50 does the source give for `COc1cc(O)cc2oc(=O)c(C)cc12` here?
The IC50 was > 40 µM.

Which IC50 does the source give for `Cc1cc(=O)oc2cc(O)ccc12` [HYMECROMONE] here?
The IC50 was > 100 µM.

With `Cc1c(Br)c(=O)oc2c(Br)c(O)c(O)cc12` as the compound, how does the IC50 read?
Its IC50 is 2 µM.

With `O=c1ccc2ccc(O)cc2o1` [UMBELLIFERONE] as the compound, how does the IC50 read?
The IC50 was > 100 µM.

With `O=c1cc(CCl)c2ccc(O)cc2o1` as the compound, how does the IC50 read?
Its IC50 is > 40 µM.

For `COc1c(O)c(-c2ccnnc2)cc2ccc(=O)oc12`, which IC50 is on record?
Its IC50 is > 100 µM.

For `Cc1cc(=O)oc2cc(O)cc(O)c12` [5,7-DIHYDROXY-4-METHYLCOUMARIN], which IC50 is on record?
Its IC50 is 35 µM.

For `O=c1ccc2c(O)cc(O)cc2o1`, which IC50 is on record?
Its IC50 is 35 µM.

With `O=c1oc2c(O)c(O)cc3c(=O)oc4c(O)c(O)cc1c4c23` [ELLAGIC ACID] as the compound, how does the IC50 read?
Its IC50 is 0.04 µM.

For `CCOC(=O)c1cc2c(Br)cccc2oc1=O`, which IC50 is on record?
The IC50 was 118 µM.

Which IC50 does the source give for `Cc1c(Br)c(=O)oc2c(Br)c(N)ccc12` here?
Its IC50 is > 40 µM.

Source: ChEMBL document CHEMBL1142299, “Coumarin as attractive casein kinase 2 (CK2) inhibitor scaffold: an integrate approach to elucidate the putative binding motif and explain structure-activity relationships” (J Med Chem, 2008)
